We go through 10 molecules from ChEMBL document CHEMBL4020747, “Drug-like property-driven optimization of 4-substituted 1,5-diarylanilines as potent HIV-1 non-nucleoside reverse transcriptase inhibitors against rilpivirine-resistant mutant virus” (Bioorg Med Chem Lett, 2017).

The structures appear in SMILES notation. Converted amounts (≈) assume the structure as drawn.

The nature of series [1]: Aqueous solubility of the compound in phosphate buffer at pH 7.4 after 4 hrs by HPLC-UV analysis. In kind it is physicochemical. In a few lines:
(§1)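 Aqueous solubility measured by HPLC at pH 2.0 and at pH 7.4.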

Series [2] is described as follows: Octanol-water partition coefficient, log P of the compound at pH 7.4 after 24 hrs by HPLC method. In kind it is physicochemical. The note with it: pH 7.4, 24 h.
Series [3] can be described thus: (§2) Cytotoxicity against human TZM-bl cells infected with HIV1 NL4-3. The format is cell-based. Particulars: TZM-bl cells infected with HIV1 NL4-3.
Series [4] is described as follows: Aqueous solubility of the compound in 0.01 M HCl at pH 2 after 4 hrs by HPLC-UV analysis. The format is physicochemical. The method in brief:
as §1

The nature of series [5]: (§3) Half life in human plasma at 10 ug/ml by LC/MS/MS analysis. The format is ADME, cell-free.
Series [6] in a line: Inhibition of wild type HIV1 NL4-3 reverse transcriptase infected in human TZM-b1 cells after 2 days by bright Glo-luciferase reporter gene assay. In kind it is cell-based. Particulars: Human immunodeficiency virus 1, NL4-3, TZM-b1, 48 h. The method in brief:
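Anti-HIV activity against HIV-1 NL4-3 replication in TZM-bl cells, read out by luciferase gene expression. EC50 values from at least three experiments (n = 3). Top test concentration 100 ng/mL for the newly made series.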

A short description of series [7]: (§4) Half life in human liver S9 fractions at 1 uM measured pretreated up to 45 mins followed by NADPH addition by LC/MS/MS analysis. The format is ADME, tissue-based. The note with it: liver S9 fraction. The method in brief:
(§5)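 Remaining parent was quantified by LC/MS/MS at several time points to give t1/2 (min). Data from at least two experiments in parallel.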

Series [8] can be described thus: (§6) Half life in human liver microsomes at 1 uM pretreated up to 45 mins followed by NADPH addition by LC/MS/MS analysis. The format is ADME, microsome. Particulars: liver microsomes. In a few lines:
as §5

Series [9] can be described thus: Inhibition of wild-type HIV-1 3B reverse transcriptase infected in human MT4 cells assessed as reduction in virus-induced cytopathic effect after 5 days by MTT assay. In kind it is cell-based. The note with it: Human immunodeficiency virus 1, 3B, MT4, 120 h.
For series [10], the system named is Human immunodeficiency virus 1. The series can be described thus: Fold resistance, ratio of EC50 for rilpivirine-resistant HIV1 NL4-3 reverse transcriptase E138K mutant to EC50 for wild type HIV1 NL4-3 reverse transcriptase. In a few lines:
(§7)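 Fold change calculated as EC50 against the resistant NL4-3 variant (E138K or E138K+M184I) divided by EC50 against wild-type NL4-3, both measured in parallel in TZM-bl cells by luciferase reporter expression.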

In the next series the test system is TZM. Described as §2. In kind it is cell-based. The note with it: tzm.
Series [11] can be described thus: Inhibition of rilpivirine-resistant HIV1 NL4-3 reverse transcriptase E138K/M184I double mutant infected in human TZM-b1 cells after 2 days by bright Glo-luciferase reporter gene assay. Particulars: Human immunodeficiency virus 1, NL4-3, TZM-b1, 48 h. The format is cell-based. The method in brief: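 TZM-bl cells infected with NL4-3 variant carrying E138K or E138K+M184I RT mutations; EC50 from luciferase reporter gene expression. Test compounds up to 100 ng/mL highest concentration; at least three experiments (n = 3). Run in parallel with wild-type NL4-3 and reference drug.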
A general note: In a reporter assay the amount or activity of a reporter protein is the signal.

Another series has as its system Plasma. Described as §3. In kind it is ADME, cell-free.
Series [12] deals with Liver. The description is as §4. Particulars: s9, 1 µM. The format is ADME, tissue-based. In a few lines:
as §5

For series [13], the system named is Liver. The series is described as §6. Particulars: microsomes, 1 µM. The format is ADME, microsome. In a few lines: as §5
Series [14] has as its system Human immunodeficiency virus. As to the kind of experiment: Fold resistance, ratio of EC50 for rilpivirine-resistant HIV1 NL4-3 reverse transcriptase E138K/M184I double mutant to EC50 for wild type HIV1 NL4-3 reverse transcriptase. In a few lines:
as §7

Regarding `Cc1cc(/C=C/C#N)cc(C)c1Oc1cc(Nc2ccc(C#N)cc2)c(N)cc1C(=O)N1CC(F)(F)C1`, the solubility at 4 h in series [1] was determined as 6.59 µg/mL (≈ 13.2 µM); in series [4], 57.6 µg/mL (≈ 115 µM). Further, in series [2], the logP worked out at 3.58. In series [3], this molecule displayed a CC50 above 200 nM. The molecule also gave a half-life at 10 ug/ml in series [5] of 57 h. The midpoint of the response in series [6], the EC50, lay at 13.4 nM. The half-life at 1 µM in series [7] and in series [8] was 0.233 h each time.

For the molecule `Cc1cc(C#N)cc(C)c1Oc1nc(Nc2ccc(C#N)cc2)nc(N)c1Br` [ETRAVIRINE], the EC50 in series [9] is above 1.5 nM.

Consider `Cc1cc(/C=C/C#N)cc(C)c1Oc1cc(Nc2ccc(C#N)cc2)c(N)cc1C(=O)NCCCO`, for which the solubility at 4 h in [1] is 1.01 µg/mL (≈ 2.1 µM); in [4] it was 19.9 µg/mL (≈ 41.3 µM). This molecule registered a logP in series [2] of 3.22. Also, in series [10], the Ratio EC50 stood at 0.9. The molecule also had a CC50 in the series with TZM above 208 nM. In addition, the EC50 in series [6] was found to be 24.9 nM.

For the molecule `Cc1cc(/C=C/C#N)cc(C)c1Nc1ccnc(Nc2ccc(C#N)cc2)n1` [RILPIVIRINE], the EC50 in series [11] amounted to 2.38 nM; in series [6], 0.44 nM. In addition, the logP in series [2] is listed as above 5. Also, the CC50 in the series on TZM is above 273 nM. Also, the t1/2 in the series with Plasma was determined as 92 h; in the series on Liver [12], 1.7 h; in the series on Liver [13], 1.8 h.

For the molecule `Cc1cc(/C=C/C#N)cc(C)c1Oc1cc(Nc2ccc(C#N)cc2)c(N)cc1C(=O)OCCC#N`, the solubility at 4 h in [1] is 0.36 µg/mL (≈ 0.754 µM); in [4] it was 0.94 µg/mL (≈ 1.97 µM). Also, the EC50 is 4.61 nM in series [11] and 1.11 nM in series [6]. In series [2], this molecule had a logP above 5. Further, the Ratio EC50 in series [14] was determined as 4.1; in [10] it was 2.4. Besides, in the series with TZM, the CC50 is above 210 nM. Also, the results for the t1/2 in the series on Plasma, in the series on Liver [12] and in the series with Liver [13] were 32 h, 0.2 h and 0.283 h, respectively.

Consider `Cc1cc(/C=C/C#N)cc(C)c1Oc1cc(Nc2ccc(C#N)cc2)c(N)cc1C(=O)NCCCl`, for which the figures for the solubility at 4 h in [1] and in series [4] were 1.59 µg/mL (≈ 3.27 µM) and 9.53 µg/mL (≈ 19.6 µM), respectively. The EC50 was found to be 17.3 nM in [11] and 3.29 nM in [6]. The lipophilicity (logP) in series [2] is listed as above 5. Also, the values for the Ratio EC50 in series [14] and in series [10] were 5.2 and 2.6, respectively. Besides, the CC50 with TZM was above 206 nM. In addition, the t1/2 worked out at 8 h in the series with Plasma, 1.23 h in the series on Liver [12] and 1.02 h in the series on Liver [13].

In series [2], `Cc1cc(/C=C/C#N)cc(C)c1Oc1cc(Nc2ccc(C#N)cc2)c(N)cc1C(N)=O` showed a logP of 3.53. The t1/2 came to 65 h in the series with Plasma, 1.8 h with Liver [12] and 1.5 h with Liver [13].

For the molecule `Cc1cc(/C=C/C#N)cc(C)c1Oc1cc(Nc2ccc(C#N)cc2)c(N)cc1C(=O)N1CC1`, the solubility at 4 h in series [1] was 1.2 µg/mL (≈ 2.67 µM); in [4] it was 94.2 µg/mL (≈ 210 µM). Also, the EC50 in [11] worked out at 16.7 nM; in [6], 3.33 nM. The logP in series [2] was found to be 2.21. Also, the results for the Ratio EC50 in series [14] and in series [10] were 5 and 2.6, respectively. In the series with TZM, this molecule showed a 50% cytotoxic concentration (CC50) above 223 nM. The values for the t1/2 with Plasma, in the series with Liver [12] and in the series with Liver [13] were 12 h, 1.83 h and 2.63 h, respectively.

For the molecule `Cc1cc(/C=C/C#N)cc(C)c1Oc1cc(Nc2ccc(C#N)cc2)c(N)cc1C(=O)NN`, the solubility at 4 h in series [1] turned out to be 2.4 µg/mL (≈ 5.47 µM); in series [4], 89.6 µg/mL (≈ 204 µM). Moreover, the logP in series [2] turned out to be 2.31. For the same molecule, in the series on TZM, the CC50 is above 228 nM. Moreover, the t1/2 in the series on Plasma worked out at 8 h; in the series with Liver [12], 0.65 h; with Liver [13] it was 0.6 h. Besides, the EC50 in [6] stood at 11.6 nM.

In the case of `COCCOC(=O)c1cc(N)c(Nc2ccc(C#N)cc2)cc1Oc1c(C)cc(/C=C/C#N)cc1C`, the solubility at 4 h in [1] was determined as 0.77 µg/mL (≈ 1.6 µM); in series [4], 1.64 µg/mL (≈ 3.4 µM). The EC50 in series [11] was 9.54 nM; in [6] it was 1.52 nM. In [2], this molecule showed a logP above 5. Besides, the Ratio EC50 in series [14] came to 6.3; in series [10], 2.9. In the series with TZM, the CC50 was above 207 nM. Moreover, the figures for the t1/2 with Plasma, in the series on Liver [12] and in the series on Liver [13] were 62 h, 0.158 h and 0.317 h, respectively.

A word on the solubility: it is the concentration that dissolves in the medium under given conditions. A high value points to much dissolved substance. A word on the logP: it is a log measure of how a compound divides between an organic and an aqueous phase. Lower therefore signals a more hydrophilic compound. The CC50 is the concentration that lowers cell viability or growth by half. Broadly, the half-life is how long it takes for the measured level to halve. The EC50 is the concentration needed to bring the measured effect to its halfway point.
